Assay outcomes deposited in PubChem by Sanford-Burnham Center for Chemical Genomics.
Diaphorase inh = inhibits diaphorase or chemically oxidizes, flagging diaphorase assay artifacts; diaphorase resazurin-to-resorufin fluorescence, NADH, 16 min; bacterial (C. kluyveri) enzyme, not human; inhibition, % at 20 µM; 190,000 compounds, 0.69% hits; AID 1217;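 active = primary screen inhibition at 20 µM above a set limit, cut at about 50% in these data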
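Detection: fluorescence of resorufin formed from resazurin, Ex 544/Em 590 nm; test system: Clostridium kluyveri diaphorase enzyme; amount: 0.14 U/mL diaphorase, enzyme working solution; times: 16-min room-temperature incubation before reading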
G6PDH CS = inhibits Leuconostoc G6PDH, flagging false hits in G6PDH-based assays. AID 1020. Purified L. mesenteroides G6PDH, diaphorase/resazurin coupled fluorescence, 45 min. inhibition, % at 5 µM. 200,000 compounds, 0.12% hits; in the data active = inhibition above about 50%
PMI act hi M6P = activators of human phosphomannose isomerase at near-saturating mannose 6-phosphate. P34949. coupled PMI enzyme assay, resazurin fluorescence, 20 min; hits give high values; 1 = untreated enzyme, 0 = substrate-free blank. activation factor at 20 µM. 190,000 compounds, 0.34% hits. AID 1216;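 active = activation factor of 2 or more at 20 µM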
Target sequence (P34949 whole entry, looked up): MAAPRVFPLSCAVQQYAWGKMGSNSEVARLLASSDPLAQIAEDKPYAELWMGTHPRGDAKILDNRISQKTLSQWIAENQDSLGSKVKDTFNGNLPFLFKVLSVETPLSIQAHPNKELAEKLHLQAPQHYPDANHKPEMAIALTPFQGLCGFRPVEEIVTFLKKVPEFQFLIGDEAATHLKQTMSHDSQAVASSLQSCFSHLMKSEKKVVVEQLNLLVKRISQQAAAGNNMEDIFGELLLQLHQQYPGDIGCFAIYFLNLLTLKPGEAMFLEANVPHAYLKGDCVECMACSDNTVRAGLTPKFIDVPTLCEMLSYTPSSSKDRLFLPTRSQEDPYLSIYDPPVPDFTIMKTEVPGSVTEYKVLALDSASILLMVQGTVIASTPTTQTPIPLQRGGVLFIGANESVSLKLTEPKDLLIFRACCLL
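Material: human phosphomannose isomerase with PGI, G6PDH, diaphorase coupling enzymes; amount: PMI at 15 ng/mL final; also added: Mannose-6-phosphate 1.0 mM (near-saturating) plus 0.22 mM NADP+; incubation: enzyme reaction with compound 20 min at room temperature; signal: resorufin fluorescence (Ex 544/Em 590 nm) from resazurin via diaphorase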
PMI activator = phosphomannose isomerase (human) activation; P34949; purified human PMI, coupled resazurin fluorescence, 20 min; hits give high values; 1 = vehicle control, 0 substrate-free wells; activation factor at 20 µM; 190,000 compounds, 0.005% hits; AID 1214;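 active = activation factor of 2 or more at 20 µM, relative to plate controls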
Diaph act CS = counter-screen for diaphorase-based assays: diaphorase activators and chemical reducers | Diaphorase/resazurin coupled assay, resorufin fluorescence, 16 min; hits give high values; 1 = vehicle wells, 0 = NADH-free wells | activation factor at 20 µM | 190,000 compounds, 0.005% hits | AID 1229;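 active = diaphorase activity raised at least twofold by the compound at 20 µM; inactive = activation factor below 2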
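Material: bacterial diaphorase enzyme (C. kluyveri); amount: enzyme 0.07 U/mL final; reagent: NADH substrate 0.114 mM plus resazurin dye 0.1 mM, final; doses: single compound dose of 20 µM, 1% DMSO final; timing: 16 min enzyme reaction, ambient temperature; measured by: fluorescence of resorufin, 544 nm excitation, 590 nm emission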
Hits are given with their value; - = inactive. In the library only some 1.1% were active in any assay of this set; here they are far more common.

SMILES	Diaphorase inh	G6PDH CS	PMI act hi M6P	PMI activator	Diaph act CS
CCOc1ccc(-c2c(=O)n(OCc3ccc([N+](=O)[O-])cc3)c3ccccc3[n+]2[O-])cc1	-	-	-	-	-
CCCCn1c(C)cc2cc(O)ccc21	-	56.7	-	-	-
CCOc1c(Cl)cc(CNc2ccc(N3CCCC3)cc2)cc1OC	74.4	-	-	-	-
CCCC(=O)NCc1ccncc1	-	-	-	-	-
CCOc1cccc2sc(NN)nc12	-	-	2.2	-	-
CC(=O)Nc1ccc(S(=O)(=O)NCC(=O)OC(C)c2ccccc2Cl)cc1 (stereo not drawn)	-	-	-	-	-
CCc1cc2c(=O)n(-c3ccccc3)c(=S)[nH]c2s1	81.0	-	-	-	-
N#Cc1c(-c2ccccc2F)cc(C2CC2)nc1SCC(=O)c1cccs1	-	-	-	-	-
CCOC(=O)C1CCN(C(C(=O)NC2CCCC2)c2ccc(C)cc2)CC1 (stereo not drawn)	-	-	-	-	-
C=C1c2cc(C)ccc2NC(=O)N1c1ccccc1	-	-	2.9	-	-
CC1=C(C(=O)Nc2ccccc2C)C2(CCCCC2)C(C(N)=O)C(=S)N1 (stereo not drawn)	-	-	2	-	-
Cc1ccc(S(=O)(=O)n2cnc3cc([N+](=O)[O-])ccc32)cc1C	-	-	-	-	-
CC(=O)N1C(=S)NC(=O)/C1=C1/C(=O)N(CC(=O)Nc2cccc(C)c2)c2ccccc21	67	-	-	-	-
CC(=O)N1CCN(C(=O)COc2ccc(Br)cc2)CC1	-	-	-	-	-
O=C(O)c1cccc(N/N=C/c2ccc(-c3ccccc3)cc2)c1	-	-	2.7	-	-
O=C(NCc1ccccc1)c1cc[n+](Cc2ccccc2)cc1	-	-	-	-	-
CSc1cnc2c(N)nc(N(C)C)nc2n1	-	-	-	-	-
COc1ccccc1CCNC(=O)/C(=C/c1cccnc1)NC(=O)c1ccccc1	-	-	-	-	-
Cc1ccc(CNC(=O)c2ccc3c(=O)n(CC4CCCO4)c(=S)[nH]c3c2)cc1 (stereo not drawn)	-	-	-	-	-
O=C(O)c1cc(N2N=C(C(F)(F)F)/C(=C/C=C/c3ccco3)C2=O)ccc1Cl	56.0	-	2.2	-	-
Cc1ccc(-n2c3nc(=O)[nH]c(=O)c-3cc3cc([N+](=O)[O-])ccc32)cc1C	91	-	-	-	-
CNC[C@H](O)c1ccc(O)c(O)c1	58.6	64.2	-	-	-
N=C1C=CC=C2C1=NC1(CCCCC1)N2O	64	-	-	-	-
Clc1ccc(N/N=C/c2cccnc2)cc1	-	-	2.4	-	-
NC(=O)C1CCN(C(=O)CCC(=O)c2ccc(Br)cc2)CC1	-	-	-	-	-
SMILES	Diaphorase inh	G6PDH CS	PMI act hi M6P	PMI activator	Diaph act CS
CN(O)/C=c1/ccc2c(n1)C(=O)C=CC=2	68.7	57.5	-	-	-
Cc1ccc(CNC(=O)c2ccc3c(=O)[nH]c4c(C(=O)NCC5CCCO5)sc(=S)n4c3c2)cc1 (stereo not drawn)	78.7	-	-	-	-
COc1c(C)cccc1C(=O)NC(=S)Nc1cccc2nsnc12	66.2	-	-	-	-
O=C(c1ccc(Cl)cc1)c1c[nH]c(C(=O)C(Cl)(Cl)Cl)c1	-	-	-	-	-
CN1C(=O)C2(Nc3ccccc3-c3nc4ccccc4n32)c2ccccc21 (stereo not drawn)	83.5	-	-	-	-
CCCCn1c(=O)cc(O)c2ccccc21	-	-	-	-	-
CC(/C=N/n1c(-c2ccco2)n[nH]c1=S)=C\c1ccccc1	50	-	-	-	-
Cc1ccc(-n2nnnc2Sc2ccc(S(=O)(=O)NCCN(C)C)cc2[N+](=O)[O-])cc1	53.1	-	-	-	-
COc1cccc(/C=N/Nc2ccc(S(=O)(=O)O)cc2)c1O	-	-	2.1	-	-
CCC(C)n1c(SCc2ccc([N+](=O)[O-])cc2)nc2ccsc2c1=O (stereo not drawn)	-	-	-	-	-
COc1cccc(C2SCC(=O)N2c2ccc(Br)cc2)c1OC (stereo not drawn)	-	-	2.2	-	-
Oc1ccc(/C=N/n2cc(-c3ccccc3)[nH]c2=S)cc1	53	-	-	-	-
O=C(/C=C/NCC(=O)c1ccccc1)c1ccc(Br)cc1	-	-	2.1	-	-
CCOc1ccc(CC(=O)C2C(=O)CCCC2=O)cc1OCC	-	-	2.1	-	-
